In the library only some 2.5% were active in any assay of this set; here they are far more common.
SENP7 block = SENP7 protease inhibitors, primary screen, biochemical, luminescence, uHTS. Sentrin-specific protease 7 (Homo sapiens), Q9BQF6. recombinant SENP7, Z-RLRGG-aminoluciferin luminescence, 40 min. inhibition, % at 5 µM. hit rate 1.5% among 330,000;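 active = inhibition above about 50% at the single test dose, limit read from the data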;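 note: plate controls were DMSO with enzyme for no effect and no enzyme buffer wells for full effect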
Target sequence (Q9BQF6 706-1050 limits assumed): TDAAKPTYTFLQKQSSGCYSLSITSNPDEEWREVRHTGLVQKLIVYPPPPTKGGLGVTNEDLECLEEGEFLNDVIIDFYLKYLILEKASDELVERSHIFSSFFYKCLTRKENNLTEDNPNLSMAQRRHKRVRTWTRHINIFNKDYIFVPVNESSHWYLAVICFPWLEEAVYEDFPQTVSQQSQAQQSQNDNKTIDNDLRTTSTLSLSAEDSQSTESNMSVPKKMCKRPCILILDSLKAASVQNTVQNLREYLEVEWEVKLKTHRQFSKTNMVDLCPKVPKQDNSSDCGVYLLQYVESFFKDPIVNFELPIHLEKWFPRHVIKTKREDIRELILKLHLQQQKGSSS
SENP8 block-1 = human SENP8 protease inhibitors, primary screen, biochemical, fluorescence, Nedd8 protein substrate, uHTS. Sentrin-specific protease 8 (Homo sapiens), Q96LD8. hit rate 0.64% among 360,000. inhibition, % at 20 µM. recombinant SENP8; in the data active = inhibition mostly above about 40%, no sharp cut-off; inactive = mostly below about 27%
Target sequence (Q96LD8 whole entry, looked up): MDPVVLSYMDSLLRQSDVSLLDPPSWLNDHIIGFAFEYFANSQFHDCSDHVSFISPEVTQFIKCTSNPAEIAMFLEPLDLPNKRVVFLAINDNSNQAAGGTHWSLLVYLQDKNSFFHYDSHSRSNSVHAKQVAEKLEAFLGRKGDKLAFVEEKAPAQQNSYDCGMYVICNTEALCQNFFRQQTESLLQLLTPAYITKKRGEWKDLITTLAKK
SENP6 block = SENP6 protease inhibitors, primary screen, biochemical, luminescence, uHTS | inhibition, % at 10 µM | Sentrin-specific protease 6 (Homo sapiens), Q9GZR1 | hit rate 1.8% among 330,000 | Recombinant SENP6 catalytic domain, aminoluciferin luminescence | AID 2599, 2010;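 active = inhibition above about 50% at the single tested dose, limit read from the data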;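 note: plate controls were DMSO wells with enzyme for no effect and DMSO wells lacking enzyme for full effect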
SENP1 inh = human SENP1 catalytic domain inhibitors, primary screen, biochemical, FRET, uHTS. recombinant SENP1 catalytic domain, CyPet-SUMO1-YPet FRET cleavage. hit rate 0.21% among 360,000. inhibition, % at 10 µM;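 active = inhibition at least 30% at 10 µM, raw YFP signal under a set limit, fluorescence ratio 0.5 to 1.5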;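 note: 0% = enzyme with DMSO and 100% = no enzyme wells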
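system = hSENP1 catalytic domain, recombinant | reagent = SFCypet-SUMO1-SFYpet substrate at 25 nM | doses = one dose per compound, 10 µM, 0.5% DMSO | incubation = enzyme reaction for 50 min at room temperature, dark | measured by = FRET, CFP and YFP emission | controls = no-enzyme low, enzyme-DMSO high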
SENP8 block-2 = SENP8 protease inhibitors, primary screen, biochemical, luminescence | Sentrin-specific protease 8 (Homo sapiens), Q96LD8 | purified SENP8, Z-RLRGG-aminoluciferin cleavage | inhibition, % at 10 µM | hit rate 1.2% among 330,000 | AID 2540, 2010; in the data active = inhibition above about 50%
SENP8 inh conf = human SENP8 protease inhibitors, confirmation, biochemical, Nedd8 protein substrate, single concentration; purified SENP8, Nedd8-AMC/pro-Nedd8 cleavage fluorescence, 30 min; inhibition, % at 25 µM; hit rate 15% among 1,400; shares compounds with SENP8 block-1; in the data active = inhibition mostly above about 39%, no sharp cut-off; inactive = mostly below about 34%
Starred values were filed as active, the others as inactive.

`O=C(CCCn1c(=O)oc2ccccc21)N1CCc2ccccc2C1` gave SENP7 block 0, SENP8 block-1 48*, SENP6 block -3, SENP1 inh 0, SENP8 block-2 -7 and SENP8 inh conf 78*.
`O=C(Nc1ccccn1)c1csc2c1CCCC2` gave SENP7 block -1, SENP8 block-1 7, SENP6 block 24, SENP1 inh 7 and SENP8 block-2 2.
For O=[N+]([O-])c1cccc(NC(=S)N2CCc3ccccc3C2)c1 the results were SENP7 block 11, SENP8 block-1 14, SENP6 block 2, SENP1 inh 2 and SENP8 block-2 3.
Cc1ccc(S(=O)(=O)N[C@H](C(=O)N2CCC(C(=O)N[C@H](C(=O)O)c3ccccc3)CC2)C(C)C)cc1 was read as SENP7 block 7, SENP8 block-1 48*, SENP6 block -7, SENP1 inh 2, SENP8 block-2 -6 and SENP8 inh conf 11.
`COc1ccc(C)c2sc(=NC(=O)C(C)C)n(C)c12` gave SENP7 block 5, SENP8 block-1 -46, SENP6 block -6, SENP1 inh -2 and SENP8 block-2 -6.
`Cc1[nH]c2ccccc2c1C(=O)C(=O)N1CCN(c2cccc(Cl)c2)CC1` gave SENP7 block 7, SENP8 block-1 6, SENP6 block -1, SENP1 inh 2 and SENP8 block-2 4.
`O=C1c2ccccc2C(=O)c2c1ccc1c(=O)n(-c3ccccc3)[nH]c21` gave SENP7 block 11, SENP8 block-1 26, SENP6 block 14, SENP1 inh -2 and SENP8 block-2 3.
`COc1ccccc1CNC(=O)[C@H](C)NC(=O)C1CCN(C(=O)[C@@H](N)C(C)C)CC1` gave SENP7 block -2, SENP8 block-1 48*, SENP6 block -13, SENP1 inh 2, SENP8 block-2 -6 and SENP8 inh conf 10.
CNc1ccc(/C=C2\COc3ccccc3C2=O)cc1[N+](=O)[O-] was read as SENP7 block -18, SENP8 block-1 50*, SENP6 block -8, SENP1 inh 6, SENP8 block-2 -6 and SENP8 inh conf 14.
`COc1ccc(CNC(=O)[C@@H](NC(=O)C2CCN(C(=O)[C@@H](N)Cc3ccccc3)CC2)C(C)C)cc1` gave SENP7 block 6, SENP8 block-1 54*, SENP6 block 2, SENP1 inh -2, SENP8 block-2 2 and SENP8 inh conf 16.
O=C(Nc1nc2ccccc2s1)C1=NN(c2ccccc2)C(=O)CC1 was read as SENP7 block -1, SENP8 block-1 -58, SENP6 block -11, SENP1 inh -4 and SENP8 block-2 1.
`CCN1/C(=C\C=C(C(C)=O)C(C)=O)Sc2ccccc21` gave SENP7 block -6, SENP8 block-1 -4, SENP6 block -1, SENP1 inh -25 and SENP8 block-2 -4.
CN1OC(COC(=O)c2ccc(Cl)cc2Cl)CC1c1ccccc1 (centres undefined) was read as SENP7 block -8, SENP8 block-1 11, SENP6 block -2, SENP1 inh 1 and SENP8 block-2 -5.
For COc1ccc(CN2CC[C@@H](N3CCOCC3)[C@H](O)C2)cc1F the results were SENP7 block 7, SENP8 block-1 2, SENP6 block -6, SENP1 inh -3 and SENP8 block-2 -9.
Screening CC(C)Nc1ccc(C(CC(N)=O)NC(=O)c2ccccc2)cc1[N+](=O)[O-] (centres undefined) returned SENP7 block 4, SENP8 block-1 44*, SENP6 block -10, SENP1 inh 0, SENP8 block-2 -1 and SENP8 inh conf 7.
For Cc1cc(C(=O)N/N=C/c2ccc([N+](=O)[O-])o2)c(C)o1 the results were SENP7 block -6, SENP8 block-1 42*, SENP6 block 1, SENP1 inh -5, SENP8 block-2 -4 and SENP8 inh conf 37.
NC(=O)CC(NC(=O)c1ccccc1)c1ccc(NC2CCCC2)c([N+](=O)[O-])c1 (centres undefined) was read as SENP7 block 3, SENP8 block-1 41*, SENP6 block 3, SENP1 inh 6, SENP8 block-2 4 and SENP8 inh conf 24.
COc1ccc(Cn2c(C3CC3)nc3ccc(NC(=O)c4cccnc4)cc3c2=O)cc1 was read as SENP7 block 3, SENP8 block-1 -37, SENP6 block -10, SENP1 inh -5 and SENP8 block-2 1.
Screening CC(=O)N=c1n(C)c2ccccc2n1CCOc1ccccc1 returned SENP7 block 3, SENP8 block-1 12, SENP6 block 3, SENP1 inh 1 and SENP8 block-2 3.
Screening CC(C)[C@H]1C(=O)Nc2ccccc2N1C(=O)N[C@@H](Cc1ccccc1)C(=O)N[C@@H](C(=O)O)c1ccccc1 returned SENP7 block 5, SENP8 block-1 44*, SENP6 block -5, SENP1 inh 0, SENP8 block-2 1 and SENP8 inh conf 12.
For Cc1ccccc1NNC(N)=S the results were SENP7 block 10, SENP8 block-1 51*, SENP6 block 3, SENP1 inh 2, SENP8 block-2 -2 and SENP8 inh conf 11.
Screening Cc1cc(NC(=O)CCC(=O)N(Cc2ccco2)C(C(=O)NC2CCCC2)c2ccccc2C)no1 (centres undefined) returned SENP7 block -5, SENP8 block-1 60*, SENP6 block -18, SENP1 inh -4, SENP8 block-2 -5 and SENP8 inh conf 27.
Screening COc1ccc(-c2coc3cc(O)cc(O)c3c2=O)cc1 returned SENP7 block 27, SENP8 block-1 19, SENP6 block 42, SENP1 inh 0 and SENP8 block-2 32.
`CCOc1ccccc1C(=O)N(CCC(=O)OC)c1ccccn1` gave SENP7 block -5, SENP8 block-1 43*, SENP6 block -9, SENP1 inh 1, SENP8 block-2 -4 and SENP8 inh conf 16.
For Cc1c(C#N)c(O)n(C)c(=O)c1N=Nc1ccc(S(N)(=O)=O)cc1 the results were SENP8 block-1 49*, SENP1 inh -12 and SENP8 inh conf 18.

Assay outcomes (PubChem BioAssay)
